According to ChEMBL document CHEMBL1828620, “Synthesis of novel 6-phenyl-2,4-disubstituted pyrimidine-5-carbonitriles as potential antimicrobial agents” (2011):
Converted amounts (≈) assume the structure as drawn.

Assays:
Type in all cases: functional
Escherichia coli [1] = test: Antimicrobial activity against Escherichia coli IFO 3301 at 200 ug/disc after 24 hrs by agar disc diffusion method; conditions: IFO 3301, 24 h, read-out: DIZ
Outline: (§1)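 Agar disc diffusion: sterile 8 mm filter-paper discs moistened with compound solution in DMSO, placed on agar plates each pre-inoculated with one organism; plates held at 37 °C; growth inhibition zone diameter measured after 24 h (bacteria) or 48 h (C. albicans).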

Candida albicans [2] = test: Antifungal activity against Candida albicans IFO 0583 at 200 ug/disc after 48 hrs by agar disc diffusion method; conditions: IFO 0583, 48 h, read-out: DIZ; outline: as §1
Micrococcus luteus [3] = test: Antimicrobial activity against Micrococcus luteus IFO 3232 at 200 ug/disc after 24 hrs by agar disc diffusion method; conditions: IFO 3232, 24 h, read-out: DIZ; outline: as §1
Staphylococcus aureus [4] = test: Antimicrobial activity against Staphylococcus aureus IFO 3060 at 200 ug/disc after 24 hrs by agar disc diffusion method; conditions: IFO 3060, 24 h, read-out: DIZ; outline: as §1
Bacillus subtilis [5] = test: Antimicrobial activity against Bacillus subtilis IFO 3007 at 200 ug/disc after 24 hrs by agar disc diffusion method; conditions: IFO 3007, 24 h, read-out: DIZ; outline: as §1
Pseudomonas aeruginosa [6] = test: Antimicrobial activity against Pseudomonas aeruginosa IFO 3448 at 200 ug/disc after 24 hrs by agar disc diffusion method; conditions: IFO 3448, 24 h, read-out: DIZ; outline: as §1
Candida albicans [7] = test: Antifungal activity against Candida albicans IFO 0583 at 100 ug/disc after 48 hrs by agar disc diffusion method; conditions: IFO 0583, 48 h, read-out: DIZ; outline: as §1
Staphylococcus aureus [8] = test: Antimicrobial activity against Staphylococcus aureus IFO 3060 after 24 hrs by two fold serial dilution method
Bacillus subtilis [9] = test: Antimicrobial activity against Bacillus subtilis IFO 3007 after 24 hrs by two fold serial dilution method
Micrococcus luteus [10] = test: Antimicrobial activity against Micrococcus luteus IFO 3232 after 24 hrs by two fold serial dilution method
Escherichia coli [11] = test: Antimicrobial activity against Escherichia coli IFO 3301 after 24 hrs by two fold serial dilution method
Pseudomonas aeruginosa [12] = test: Antimicrobial activity against Pseudomonas aeruginosa IFO 3448 at 100 ug/disc after 24 hrs by agar disc diffusion method; outline: as §1
Staphylococcus aureus [13] = test: Antimicrobial activity against Staphylococcus aureus IFO 3060 at 100 ug/disc after 24 hrs by agar disc diffusion method; outline: as §1
Bacillus subtilis [14] = test: Antimicrobial activity against Bacillus subtilis IFO 3007 at 100 ug/disc after 24 hrs by agar disc diffusion method; outline: as §1
Escherichia coli [15] = test: Antimicrobial activity against Escherichia coli IFO 3301 at 100 ug/disc after 24 hrs by agar disc diffusion method; outline: as §1
Micrococcus luteus [16] = test: Antimicrobial activity against Micrococcus luteus IFO 3232 at 100 ug/disc after 24 hrs by agar disc diffusion method; outline: as §1
Pseudomonas aeruginosa [17] = test: Antimicrobial activity against Pseudomonas aeruginosa IFO 3448 after 24 hrs by two fold serial dilution method

Compound | zone of inhibition at 200 µg/disc (Escherichia coli [1]) [mm] | zone of inhibition at 200 µg/disc (Candida albicans [2]) [mm] | zone of inhibition at 200 µg/disc (Micrococcus luteus [3]) [mm] | zone of inhibition at 200 µg/disc (Staphylococcus aureus [4]) [mm] | zone of inhibition at 200 µg/disc (Bacillus subtilis [5]) [mm] | zone of inhibition at 200 µg/disc (Pseudomonas aeruginosa [6]) [mm] | MIC (Staphylococcus aureus [8]; IFO 3060, 24 h) [µg/mL] | MIC (Bacillus subtilis [9]; IFO 3007, 24 h) [µg/mL] | also measured
N#Cc1c(Nc2ccccc2C(F)(F)F)nc(SCc2ccc(Cl)cc2)nc1-c1ccccc1 | < 10 | < 10 | 10 | 12 | 12 | < 10 | – | – | –
Clc1ccccc1C(c1ccccc1)(c1ccccc1)n1ccnc1 [CLOTRIMAZOLE] | – | – | – | – | – | – | – | – | zone of inhibition at 100 µg/disc (Candida albicans [7]): 21 mm
CCOCCSc1nc(-c2ccccc2)c(C#N)c(=O)[nH]1 | 14 | < 10 | 17 | 21 | 24 | 11 | 4 (≈ 13.3 µM) | 4 (≈ 13.3 µM) | –
N#Cc1c(Nc2cccc(C(F)(F)F)c2)nc(SCc2ccc(Cl)cc2)nc1-c1ccccc1 | < 10 | < 10 | 11 | 14 | 14 | < 10 | – | – | –
N#Cc1c(-c2ccccc2)nc(SCc2ccc(F)cc2)[nH]c1=O | 18 | < 10 | 21 | 22 | 26 | 14 | 4 (≈ 11.9 µM) | 2 (≈ 5.93 µM) | MIC (Micrococcus luteus [10]; IFO 3232, 24 h): 4 µg/mL (≈ 11.9 µM); MIC (Escherichia coli [11]; IFO 3301, 24 h): 8 µg/mL (≈ 23.7 µM)
N#Cc1c(Nc2ccc(C(F)(F)F)cc2)nc(SCc2ccc(Cl)cc2)nc1-c1ccccc1 | < 10 | < 10 | 13 | 15 | 17 | < 10 | – | – | –
Cc1ccc(Sc2nc(SCc3ccc(Cl)cc3)nc(-c3ccccc3)c2C#N)cc1 | < 10 | < 10 | 11 | 14 | 13 | < 10 | – | – | –
CC1(C)S[C@@H]2[C@H](NC(=O)[C@H](N)c3ccccc3)C(=O)N2[C@H]1C(=O)O.O.O.O [AMPICILLIN TRIHYDRATE] | – | – | – | – | – | – | 2 | 0.5 | zone of inhibition at 100 µg/disc (Pseudomonas aeruginosa [12]; IFO 3448, 24 h, read-out: DIZ): 17 mm; zone of inhibition at 100 µg/disc (Staphylococcus aureus [13]; IFO 3060, 24 h, read-out: DIZ): 23 mm; zone of inhibition at 100 µg/disc (Bacillus subtilis [14]; IFO 3007, 24 h, read-out: DIZ): 21 mm; MIC (Micrococcus luteus [10]; IFO 3232, 24 h): 2 µg/mL; zone of inhibition at 100 µg/disc (Escherichia coli [15]; IFO 3301, 24 h, read-out: DIZ): 17 mm; zone of inhibition at 100 µg/disc (Micrococcus luteus [16]; IFO 3232, 24 h, read-out: DIZ): 19 mm; MIC (Pseudomonas aeruginosa [17]; IFO 3448, 24 h): 2 µg/mL
N#Cc1c(-c2ccccc2)nc(SCOCc2ccccc2)[nH]c1=O | < 10 | < 10 | 13 | 14 | 16 | < 10 | – | – | –
GENTAMICIN SULFATE | – | – | – | – | – | – | – | – | inhibition zone (IZ) (Pseudomonas aeruginosa [12]): 19 mm; inhibition zone (IZ) (Staphylococcus aureus [13]): 26 mm; inhibition zone (IZ) (Bacillus subtilis [14]): 25 mm; MIC (Micrococcus luteus [10]): 2 µg/mL; MIC (Staphylococcus aureus [8]): 2 µg/mL; MIC (Bacillus subtilis [9]): 2 µg/mL; inhibition zone (IZ) (Escherichia coli [15]): 20 mm; inhibition zone (IZ) (Micrococcus luteus [16]): 18 mm; MIC (Pseudomonas aeruginosa [17]): 1 µg/mL; MIC (Escherichia coli [11]): 0.5 µg/mL
N#Cc1c(-c2ccccc2)nc(SCc2ccc([N+](=O)[O-])cc2)[nH]c1=O | 12 | < 10 | 13 | 14 | 17 | < 10 | – | – | –
N#Cc1c(-c2ccccc2)nc(SCc2ccccc2)[nH]c1=O | < 10 | < 10 | 16 | 16 | 17 | < 10 | – | – | –
CSCCSc1nc(-c2ccccc2)c(C#N)c(=O)[nH]1 | 21 | 14 | 15 | 16 | 18 | 18 | – | 8 (≈ 26.4 µM) | –
N#Cc1c(-c2ccccc2)nc(SCc2ccc([N+](=O)[O-])o2)[nH]c1=O | 22 | 11 | 24 | 33 | 28 | 21 | 0.5 (≈ 1.41 µM) | 1 (≈ 2.82 µM) | MIC (Micrococcus luteus [10]; IFO 3232, 24 h): 1 µg/mL (≈ 2.82 µM); MIC (Pseudomonas aeruginosa [17]; IFO 3448, 24 h): 4 µg/mL (≈ 11.3 µM); MIC (Escherichia coli [11]; IFO 3301, 24 h): 2 µg/mL (≈ 5.64 µM)
Cc1cccc(Sc2nc(SCc3ccc(Cl)cc3)nc(-c3ccccc3)c2C#N)c1 | < 10 | < 10 | < 10 | < 10 | < 10 | < 10 | – | – | –
N#Cc1c(Sc2ccccc2)nc(SCc2ccc(Cl)cc2)nc1-c1ccccc1 | < 10 | < 10 | 12 | 12 | 14 | < 10 | – | – | –
COCCSc1nc(-c2ccccc2)c(C#N)c(=O)[nH]1 | 12 | < 10 | 17 | 18 | 22 | 10 | 8 (≈ 27.8 µM) | 2 (≈ 6.96 µM) | –
CCSCCSc1nc(-c2ccccc2)c(C#N)c(=O)[nH]1 | 16 | 12 | 12 | 12 | 16 | 14 | – | – | –
N#Cc1c(Nc2ccc(F)cc2)nc(SCc2ccc(Cl)cc2)nc1-c1ccccc1 | < 10 | < 10 | 19 | 16 | 18 | < 10 | 2 (≈ 4.47 µM) | 1 (≈ 2.24 µM) | MIC (Micrococcus luteus [10]; IFO 3232, 24 h): 4 µg/mL (≈ 8.95 µM)
N#Cc1c(Cl)nc(SCc2ccc(Cl)cc2)nc1-c1ccccc1 | 16 | 12 | 18 | 24 | 26 | 14 | – | – | –
Cc1ccccc1Sc1nc(SCc2ccc(Cl)cc2)nc(-c2ccccc2)c1C#N | < 10 | < 10 | < 10 | < 10 | < 10 | < 10 | – | – | –
N#Cc1c(O)nc(SCc2ccc(Cl)cc2)nc1-c1ccccc1 | 14 | < 10 | 19 | 20 | 19 | 12 | 8 (≈ 22.6 µM) | 8 (≈ 22.6 µM) | MIC (Micrococcus luteus [10]; IFO 3232, 24 h): 8 µg/mL (≈ 22.6 µM)
